Results published in ChEMBL document CHEMBL1137004, “Discovery of novel motilin antagonists: Conversion of tetrapeptide leads to orally available peptidomimetics” (Bioorg Med Chem Lett, 2009).
Activity calls are given as the source filed them. The rule behind the calls is not given here. Where a SMILES comes first, the peptide text is derived from it.

Legend:
Motilin receptor [1] = target: T1, Motilin receptor (Oryctolagus cuniculus, UniProt A5A4K8); experiment: Displacement of [125I]motilin from MTL receptor in rabbit duodenum homogenate
How it was run: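 Tissue homogenate incubated at 25 °C with 25 pM [¹²⁵I]motilin for 120 min. Stopped with ice-cold buffer, then bound and free ligand separated by centrifugation at 1500g for 5 min. Pellet washed with ice-cold buffer and counted by gamma counter. IC₅₀ is the concentration displacing 50% of ¹²⁵I-motilin binding.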

Motilin receptor [2] = target: T1, Motilin receptor; experiment: Antagonist activity at MTL receptor in rabbit duodenum homogenate; format: functional, tissue-based; conditions: read-out: pA2 (converted)
[3] = Oral bioavailability in rat at 10 mg/kg; format: ADME, organism-based; conditions: in vivo
[4] = Apparent permeability across human Caco-2 cells at pH 6.8; format: ADME, cell-based; conditions: Caco-2, pH 6.8
Canis familiaris [5] = experiment: Suppression of MTL receptor-mediated motilin-induced colonic motility in conscious dog 5 mg/kg administered 30 mins before motilin challenge; format: functional, organism-based; design: dose 5 mg/kg; conditions: Canis lupus familiaris
Canis familiaris [6] = experiment: Suppression of MTL receptor-mediated motilin-induced gastric motility in conscious dog 5 mg/kg administered 30 mins before motilin challenge; format: functional, organism-based; design: dose 5 mg/kg; conditions: Canis lupus familiaris; Stomach
[7] = Metabolic stability in rat liver S9 fraction assessed as compound remaining after 30 mins; format: ADME, subcellular; conditions: read-out: Stability
How it was run: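 Compound incubated with rat liver S-9 for 30 min at 37 °C. Stability is expressed as residual % of compound.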

T1 sequence (A5A4K8 whole entry): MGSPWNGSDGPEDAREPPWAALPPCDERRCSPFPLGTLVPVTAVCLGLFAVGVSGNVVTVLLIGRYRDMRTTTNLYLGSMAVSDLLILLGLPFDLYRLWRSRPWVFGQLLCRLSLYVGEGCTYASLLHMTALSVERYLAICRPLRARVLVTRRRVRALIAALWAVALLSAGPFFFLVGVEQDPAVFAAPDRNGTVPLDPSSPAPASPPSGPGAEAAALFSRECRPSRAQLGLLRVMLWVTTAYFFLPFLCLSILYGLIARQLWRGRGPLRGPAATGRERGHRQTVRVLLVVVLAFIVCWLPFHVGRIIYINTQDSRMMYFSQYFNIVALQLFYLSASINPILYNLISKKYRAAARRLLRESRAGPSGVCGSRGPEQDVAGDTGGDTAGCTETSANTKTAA

SMILES | IC50 (Motilin receptor [1]) | Kb (Motilin receptor [2]) | bioavailability [3] | Papp [4] | Activity (Canis familiaris [5]) | Activity (Canis familiaris [6]) | remaining at 0.5 h [7]
CC(C)(C)c1cc(C[C@@H]2NC(=O)[C@@H](NC(=O)[C@@H](N)Cc3ccccc3)CCCCCC(=O)CCNC2=O)ccc1O | 12 nM | 39.8 nM |  |  |  |  | 
CC(C)[C@@H](C(=O)N(C)[C@@H](Cc1ccc(O)c(C(C)(C)C)c1)C(N)=O)N(C)C(=O)[C@@H](N)Cc1ccccc1 (HELM PEPTIDE1{F.[meV].[CN([C@@H](Cc1ccc(O)c(C(C)(C)C)c1)C(=O)[*:2])[*:1]].[am]}$$$$V2.0) | 4.3 nM | 2.51 nM | 30% | 2.31 ×10⁻⁶ cm/s | Active | Active | 80%
CC(C)[C@H](NC(=O)[C@@H](N)Cc1ccccc1)C(=O)N(C)[C@@H](Cc1ccc(O)c(C(C)(C)C)c1)C(N)=O (HELM PEPTIDE1{F.V.[CN([C@@H](Cc1ccc(O)c(C(C)(C)C)c1)C(=O)[*:2])[*:1]].[am]}$$$$V2.0) | 24 nM | 63.1 nM |  |  |  |  | 7%
CC(C)C[C@H](NC(=O)[C@@H](N)Cc1ccccc1)C(=O)N[C@@H](Cc1ccc(O)c(C(C)(C)C)c1)C(N)=O (HELM PEPTIDE1{F.L.[CC(C)(C)c1cc(C[C@H](N[*:1])C(=O)[*:2])ccc1O].[am]}$$$$V2.0) | 27 nM | 50.1 nM |  |  |  |  | 
CC(C)(C)c1cc(C[C@H](NC(=O)[C@@H](NC(=O)[C@@H](N)Cc2ccccc2)c2ccccc2)C(N)=O)ccc1O (HELM PEPTIDE1{F.[Phg].[CC(C)(C)c1cc(C[C@H](N[*:1])C(=O)[*:2])ccc1O].[am]}$$$$V2.0) | 12 nM | 15.8 nM |  |  |  |  | 
C[C@H](NC(=O)[C@@H](N)Cc1ccccc1)C(=O)N[C@@H](Cc1ccc(O)c(C(C)(C)C)c1)C(N)=O (HELM PEPTIDE1{F.A.[CC(C)(C)c1cc(C[C@H](N[*:1])C(=O)[*:2])ccc1O].[am]}$$$$V2.0) | 185 nM | > 1000 nM |  |  |  |  | 
CC(C)[C@@H](C(=O)N[C@@H](Cc1ccc(O)c(C(C)(C)C)c1)C(N)=O)N(C)C(=O)[C@@H](N)Cc1ccccc1 (HELM PEPTIDE1{F.[meV].[CC(C)(C)c1cc(C[C@H](N[*:1])C(=O)[*:2])ccc1O].[am]}$$$$V2.0) | 1.1 nM | 12.6 nM | 6% |  |  |  | 69%
CC(C)[C@H](NC(=O)[C@@H](N)Cc1ccccc1)C(=O)N[C@@H](Cc1ccc(O)c(C(C)(C)C)c1)C(N)=O (HELM PEPTIDE1{F.V.[CC(C)(C)c1cc(C[C@H](N[*:1])C(=O)[*:2])ccc1O].[am]}$$$$V2.0) | 46 nM | 126 nM |  |  |  |  | 
CC(C)(C)c1cc(C[C@H](NC(=O)[C@H](Cc2ccccc2)NC(=O)[C@@H](N)Cc2ccccc2)C(N)=O)ccc1O (HELM PEPTIDE1{F.F.[CC(C)(C)c1cc(C[C@H](N[*:1])C(=O)[*:2])ccc1O].[am]}$$$$V2.0) | 6 nM | 63.1 nM |  |  |  |  | 
CC(C)[C@@H](C(=O)N[C@H](C)Cc1ccc(O)c(C(C)(C)C)c1)N(C)C(=O)[C@@H](N)Cc1ccccc1 | 1.9 nM | 3.98 nM | 65% | 12.1 ×10⁻⁶ cm/s | Active | Active | 100%
